What was measured:
[1] = target: Maternal embryonic leucine zipper kinase (Homo sapiens) (UniProt Q14680); experiment: Inhibition of MELK at 1 uM
Outline: (§1)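 Kinase-panel screen using KINOMEscan technology, with 250–400 kinases per panel. Each compound was tested at a single concentration, and inhibition of each kinase was recorded. Selectivity was summarised as S(90), the fraction of kinases inhibited by more than 90%.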

[2] = target: 5'-AMP-activated protein kinase catalytic subunit alpha-1 (Homo sapiens) (UniProt Q13131); experiment: Inhibition of AMPK-alpha1 at 1 uM
5'-AMP-activated protein kinase catalytic subunit alpha-1 (Homo sapiens), sequence (Q13131 whole entry, looked up): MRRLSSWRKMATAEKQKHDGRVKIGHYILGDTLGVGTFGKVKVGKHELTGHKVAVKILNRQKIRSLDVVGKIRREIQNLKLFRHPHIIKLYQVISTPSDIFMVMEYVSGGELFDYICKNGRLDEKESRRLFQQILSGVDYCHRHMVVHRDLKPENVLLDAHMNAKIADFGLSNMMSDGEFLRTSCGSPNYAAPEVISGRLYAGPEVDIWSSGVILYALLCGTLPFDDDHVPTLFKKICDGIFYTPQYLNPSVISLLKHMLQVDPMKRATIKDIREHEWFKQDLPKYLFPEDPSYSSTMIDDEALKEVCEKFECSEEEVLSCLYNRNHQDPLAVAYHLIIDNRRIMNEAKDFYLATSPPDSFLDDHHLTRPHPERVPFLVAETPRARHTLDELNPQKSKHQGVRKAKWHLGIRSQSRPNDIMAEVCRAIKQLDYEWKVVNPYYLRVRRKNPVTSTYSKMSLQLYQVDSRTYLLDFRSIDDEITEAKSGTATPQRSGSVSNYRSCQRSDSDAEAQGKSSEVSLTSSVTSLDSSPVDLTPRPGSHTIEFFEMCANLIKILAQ
Outline: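 Ambit KINOMEscan screen at a single concentration across a 250–400 kinase panel, recorded as percent inhibition. Selectivity was expressed as S(90), the fraction of kinases inhibited >90%.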

[3] = target: T1, Rhodopsin kinase GRK1 (Homo sapiens) (UniProt Q15835); experiment: Inhibition of GRK1 at 1 uM
T1 sequence (whole entry): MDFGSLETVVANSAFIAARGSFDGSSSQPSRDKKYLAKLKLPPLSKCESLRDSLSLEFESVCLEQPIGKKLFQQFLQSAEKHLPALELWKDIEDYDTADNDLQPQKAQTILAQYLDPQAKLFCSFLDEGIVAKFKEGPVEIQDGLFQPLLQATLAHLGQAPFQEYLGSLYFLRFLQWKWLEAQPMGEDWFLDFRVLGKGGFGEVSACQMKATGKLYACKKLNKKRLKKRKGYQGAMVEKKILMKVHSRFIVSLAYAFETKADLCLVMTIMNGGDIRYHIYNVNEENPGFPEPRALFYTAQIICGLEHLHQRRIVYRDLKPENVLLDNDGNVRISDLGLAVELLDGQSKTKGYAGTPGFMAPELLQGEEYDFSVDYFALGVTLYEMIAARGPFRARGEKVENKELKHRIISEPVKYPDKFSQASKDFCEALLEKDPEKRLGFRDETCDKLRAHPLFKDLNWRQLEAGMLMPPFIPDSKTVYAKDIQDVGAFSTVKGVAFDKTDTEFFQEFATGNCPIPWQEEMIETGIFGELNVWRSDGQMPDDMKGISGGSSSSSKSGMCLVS

[4] = target: T2, Cyclin-dependent kinase-like 2 (Homo sapiens) (UniProt Q92772); experiment: Inhibition of CDKL2 at 1 uM
T2 sequence (whole entry): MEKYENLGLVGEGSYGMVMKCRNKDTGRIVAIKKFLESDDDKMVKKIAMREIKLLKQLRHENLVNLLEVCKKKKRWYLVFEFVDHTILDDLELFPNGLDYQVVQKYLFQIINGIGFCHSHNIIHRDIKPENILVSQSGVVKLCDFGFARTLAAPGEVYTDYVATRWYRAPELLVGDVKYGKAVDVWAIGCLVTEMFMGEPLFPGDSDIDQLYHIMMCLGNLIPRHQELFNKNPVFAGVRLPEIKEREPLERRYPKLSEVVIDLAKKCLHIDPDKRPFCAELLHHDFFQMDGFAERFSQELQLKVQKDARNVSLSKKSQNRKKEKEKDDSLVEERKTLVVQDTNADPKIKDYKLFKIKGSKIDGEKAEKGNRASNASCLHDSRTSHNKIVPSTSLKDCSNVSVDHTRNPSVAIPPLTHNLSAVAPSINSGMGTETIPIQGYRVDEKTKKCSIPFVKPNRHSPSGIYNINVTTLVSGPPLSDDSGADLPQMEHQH

[5] = target: Platelet-derived growth factor receptor alpha (Homo sapiens) (UniProt P16234); experiment: Inhibition of PDGFRA at 1 uM
Platelet-derived growth factor receptor alpha (Homo sapiens), sequence (P16234 whole entry): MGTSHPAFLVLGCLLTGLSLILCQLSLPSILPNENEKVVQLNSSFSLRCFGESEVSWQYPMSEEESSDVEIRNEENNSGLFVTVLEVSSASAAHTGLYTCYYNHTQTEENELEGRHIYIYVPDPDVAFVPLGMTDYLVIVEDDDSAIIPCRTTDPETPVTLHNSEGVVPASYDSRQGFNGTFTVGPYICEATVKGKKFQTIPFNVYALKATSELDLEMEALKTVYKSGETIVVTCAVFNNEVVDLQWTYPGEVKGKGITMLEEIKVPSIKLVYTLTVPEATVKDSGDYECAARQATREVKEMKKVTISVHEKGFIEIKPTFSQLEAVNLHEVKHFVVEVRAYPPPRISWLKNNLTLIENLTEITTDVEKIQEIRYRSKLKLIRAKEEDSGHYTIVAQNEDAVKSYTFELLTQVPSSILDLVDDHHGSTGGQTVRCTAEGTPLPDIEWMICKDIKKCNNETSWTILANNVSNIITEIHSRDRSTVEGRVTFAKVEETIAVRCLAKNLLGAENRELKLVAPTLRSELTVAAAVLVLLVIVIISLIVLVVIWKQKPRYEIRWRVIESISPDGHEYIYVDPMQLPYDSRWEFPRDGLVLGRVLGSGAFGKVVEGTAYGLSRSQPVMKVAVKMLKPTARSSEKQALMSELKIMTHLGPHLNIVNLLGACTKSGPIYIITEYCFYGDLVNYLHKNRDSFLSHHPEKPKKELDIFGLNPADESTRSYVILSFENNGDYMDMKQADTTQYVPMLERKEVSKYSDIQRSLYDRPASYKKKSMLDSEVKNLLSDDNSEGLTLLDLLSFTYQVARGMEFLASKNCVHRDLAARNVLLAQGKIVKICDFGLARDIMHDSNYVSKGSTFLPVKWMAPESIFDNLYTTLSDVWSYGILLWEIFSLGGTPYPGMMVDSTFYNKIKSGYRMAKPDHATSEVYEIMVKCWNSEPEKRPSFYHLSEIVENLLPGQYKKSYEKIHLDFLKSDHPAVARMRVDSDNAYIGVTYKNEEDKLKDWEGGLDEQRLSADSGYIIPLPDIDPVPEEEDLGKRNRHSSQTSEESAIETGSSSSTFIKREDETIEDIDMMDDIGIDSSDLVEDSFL

[6] = target: T3, Serine/threonine-protein kinase TAO3 (Homo sapiens) (UniProt Q9H2K8); experiment: Inhibition of TAOK3 at 1 uM
T3 sequence (whole entry): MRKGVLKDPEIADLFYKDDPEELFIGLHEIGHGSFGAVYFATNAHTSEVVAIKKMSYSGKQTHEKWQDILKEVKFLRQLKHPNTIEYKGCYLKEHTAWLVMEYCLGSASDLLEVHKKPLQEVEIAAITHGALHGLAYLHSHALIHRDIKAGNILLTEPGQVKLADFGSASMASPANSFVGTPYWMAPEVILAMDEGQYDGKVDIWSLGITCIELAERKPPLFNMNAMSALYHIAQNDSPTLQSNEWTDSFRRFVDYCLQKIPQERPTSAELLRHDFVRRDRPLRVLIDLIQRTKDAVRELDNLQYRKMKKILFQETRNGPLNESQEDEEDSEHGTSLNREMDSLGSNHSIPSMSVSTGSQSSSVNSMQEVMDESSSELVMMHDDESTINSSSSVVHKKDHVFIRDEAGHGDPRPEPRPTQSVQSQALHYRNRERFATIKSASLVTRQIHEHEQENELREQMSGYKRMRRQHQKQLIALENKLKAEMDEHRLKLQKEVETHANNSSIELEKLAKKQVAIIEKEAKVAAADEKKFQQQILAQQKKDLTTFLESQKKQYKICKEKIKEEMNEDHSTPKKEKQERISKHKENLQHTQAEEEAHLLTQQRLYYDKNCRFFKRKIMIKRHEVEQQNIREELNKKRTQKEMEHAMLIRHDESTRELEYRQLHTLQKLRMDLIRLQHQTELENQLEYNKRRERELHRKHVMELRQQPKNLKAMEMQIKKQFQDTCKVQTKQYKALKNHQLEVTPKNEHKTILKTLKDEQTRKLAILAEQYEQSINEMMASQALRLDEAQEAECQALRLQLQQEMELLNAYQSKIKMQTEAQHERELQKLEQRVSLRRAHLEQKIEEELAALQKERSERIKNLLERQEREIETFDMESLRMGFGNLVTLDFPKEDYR

[7] = target: T4, Mitogen-activated protein kinase kinase kinase 7 (Homo sapiens) (UniProt O43318); experiment: Inhibition of TAK1 at 1 uM
T4 sequence (whole entry): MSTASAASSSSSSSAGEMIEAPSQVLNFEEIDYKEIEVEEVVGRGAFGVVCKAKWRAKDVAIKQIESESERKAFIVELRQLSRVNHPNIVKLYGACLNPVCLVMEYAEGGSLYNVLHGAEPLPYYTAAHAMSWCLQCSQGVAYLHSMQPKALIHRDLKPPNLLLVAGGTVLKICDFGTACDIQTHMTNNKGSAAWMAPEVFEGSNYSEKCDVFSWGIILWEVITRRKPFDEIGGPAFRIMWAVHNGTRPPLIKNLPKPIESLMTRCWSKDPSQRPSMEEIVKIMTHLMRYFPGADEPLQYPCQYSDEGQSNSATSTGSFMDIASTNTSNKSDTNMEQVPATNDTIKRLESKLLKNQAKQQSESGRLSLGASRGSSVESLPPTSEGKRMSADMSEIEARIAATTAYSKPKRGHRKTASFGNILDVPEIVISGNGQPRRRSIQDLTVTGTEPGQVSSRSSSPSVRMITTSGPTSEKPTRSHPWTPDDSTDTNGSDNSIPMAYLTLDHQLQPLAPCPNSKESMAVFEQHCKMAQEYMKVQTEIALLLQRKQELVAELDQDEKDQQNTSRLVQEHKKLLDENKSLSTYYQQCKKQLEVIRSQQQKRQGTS

[8] = target: Serine/threonine-protein kinase 26 (Homo sapiens) (UniProt Q9P289); experiment: Inhibition of MST4 at 1 uM
Serine/threonine-protein kinase 26 (Homo sapiens), sequence (Q9P289 2-416 limits assumed): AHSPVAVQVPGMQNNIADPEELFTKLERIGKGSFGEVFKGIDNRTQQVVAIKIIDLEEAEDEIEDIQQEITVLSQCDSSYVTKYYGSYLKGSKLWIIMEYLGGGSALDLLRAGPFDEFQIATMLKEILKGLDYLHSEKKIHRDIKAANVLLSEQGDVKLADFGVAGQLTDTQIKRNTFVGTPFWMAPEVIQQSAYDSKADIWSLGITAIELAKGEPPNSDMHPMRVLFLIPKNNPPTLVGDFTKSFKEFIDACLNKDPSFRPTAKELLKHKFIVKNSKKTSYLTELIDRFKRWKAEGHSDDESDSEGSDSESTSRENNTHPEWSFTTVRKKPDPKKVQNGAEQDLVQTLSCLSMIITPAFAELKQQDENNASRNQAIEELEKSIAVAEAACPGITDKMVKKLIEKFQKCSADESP

[9] = target: MAP/microtubule affinity-regulating kinase 3 (Homo sapiens) (UniProt P27448); experiment: Inhibition of MARK3 at 1 uM; outline: as §1
MAP/microtubule affinity-regulating kinase 3 (Homo sapiens), sequence (P27448 whole entry, looked up): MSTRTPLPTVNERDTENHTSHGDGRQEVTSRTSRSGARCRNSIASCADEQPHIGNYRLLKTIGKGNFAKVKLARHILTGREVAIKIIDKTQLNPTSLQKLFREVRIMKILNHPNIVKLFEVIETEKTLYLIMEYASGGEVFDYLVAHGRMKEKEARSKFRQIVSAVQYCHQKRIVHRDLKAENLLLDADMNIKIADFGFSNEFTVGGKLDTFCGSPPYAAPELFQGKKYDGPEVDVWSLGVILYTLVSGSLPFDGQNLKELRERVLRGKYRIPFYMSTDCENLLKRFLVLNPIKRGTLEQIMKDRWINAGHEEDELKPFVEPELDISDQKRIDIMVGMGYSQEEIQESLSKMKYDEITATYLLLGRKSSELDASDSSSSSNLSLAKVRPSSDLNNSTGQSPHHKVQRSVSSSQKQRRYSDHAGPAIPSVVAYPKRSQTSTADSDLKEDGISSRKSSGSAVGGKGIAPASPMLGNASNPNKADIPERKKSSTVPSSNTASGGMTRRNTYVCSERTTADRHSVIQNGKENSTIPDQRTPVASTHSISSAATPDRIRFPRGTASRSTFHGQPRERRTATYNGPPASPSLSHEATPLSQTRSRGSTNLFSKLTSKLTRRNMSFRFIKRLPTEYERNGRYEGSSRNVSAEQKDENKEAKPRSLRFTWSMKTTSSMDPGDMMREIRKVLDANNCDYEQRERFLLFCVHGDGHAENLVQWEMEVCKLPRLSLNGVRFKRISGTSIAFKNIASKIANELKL

Maternal embryonic leucine zipper kinase (Homo sapiens), sequence (Q14680 whole entry, looked up): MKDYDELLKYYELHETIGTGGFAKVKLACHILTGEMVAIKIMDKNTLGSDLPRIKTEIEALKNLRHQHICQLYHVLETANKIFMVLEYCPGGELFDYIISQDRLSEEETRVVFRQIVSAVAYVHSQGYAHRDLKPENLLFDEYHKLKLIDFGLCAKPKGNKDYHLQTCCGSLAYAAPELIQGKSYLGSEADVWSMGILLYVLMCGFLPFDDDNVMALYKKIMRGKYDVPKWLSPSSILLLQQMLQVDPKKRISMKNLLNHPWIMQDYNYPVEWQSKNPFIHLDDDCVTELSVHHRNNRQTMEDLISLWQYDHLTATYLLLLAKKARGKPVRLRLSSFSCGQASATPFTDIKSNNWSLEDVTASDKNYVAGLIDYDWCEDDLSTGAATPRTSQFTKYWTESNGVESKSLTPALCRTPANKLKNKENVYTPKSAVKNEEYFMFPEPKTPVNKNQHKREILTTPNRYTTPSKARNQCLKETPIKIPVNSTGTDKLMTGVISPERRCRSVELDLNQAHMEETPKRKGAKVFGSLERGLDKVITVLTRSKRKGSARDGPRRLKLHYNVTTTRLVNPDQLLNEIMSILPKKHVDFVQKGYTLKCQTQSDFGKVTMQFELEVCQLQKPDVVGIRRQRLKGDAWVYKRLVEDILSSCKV

| Structure (SMILES) | inhibition [1] | inhibition [2] | inhibition [3] | inhibition [4] | inhibition [5] | inhibition [6] | inhibition [7] | inhibition [8] | inhibition [9] |
| --- | --- | --- | --- | --- | --- | --- | --- | --- | --- |
| CC(=O)N1CCN(c2cc(-c3cnc4c(c3)N(Cc3cc(Cl)ccc3C(F)(F)F)CCN4)ccn2)CC1 | < 50% | < 50% | < 50% | < 50% | < 50% | < 50% | < 50% | < 50% | < 50% |
| O=C(O)c1ccc(-c2cnc3c(c2)N(Cc2cc(Cl)ccc2C(F)(F)F)CCN3)cc1 | < 50% | < 50% | – | – | < 50% | – | – | < 50% | < 50% |
| CN1CCN(c2ccc(-c3cnc4c(c3)N(Cc3cc(Cl)ccc3C(F)(F)F)CCN4)cn2)CC1 | < 50% | < 50% | < 50% | < 50% | < 50% | < 50% | < 50% | < 50% | < 50% |
| CN1CCN(c2ccc(-c3cnc4c(c3)N(Cc3cc(F)ccc3F)CCN4)cn2)CC1 | < 50% | < 50% | < 50% | < 50% | < 50% | < 50% | < 50% | < 50% | < 50% |
| CN1CCN(c2ccc(-c3cnc4c(c3)N(Cc3cc(Cl)ccc3Cl)CCN4)cn2)CC1 | < 50% | < 50% | < 50% | < 50% | < 50% | < 50% | < 50% | < 50% | < 50% |
| CN1CCN(c2ccc(-c3cnc4c(c3)N(Cc3c(F)ccc(F)c3Cl)CCN4)cn2)CC1 | < 50% | < 50% | < 50% | < 50% | < 50% | < 50% | < 50% | < 50% | < 50% |
| FC(F)(F)c1ccc(Cl)cc1CN1CCNc2ncc(-c3ccnc(N4CCNCC4)c3)cc21 | < 50% | 66% | < 50% | < 50% | < 50% | < 50% | < 50% | < 50% | < 50% |

Other lines, results leading:

| inhibition [1] | inhibition [2] | inhibition [3] | inhibition [4] | inhibition [5] | inhibition [6] | inhibition [7] | inhibition [8] | inhibition [9] | Structure (SMILES) |
| --- | --- | --- | --- | --- | --- | --- | --- | --- | --- |
| < 50% | < 50% | – | – | < 50% | – | – | < 50% | < 50% | O=C(c1ccc(-c2cnc3c(c2)N(Cc2cc(Cl)ccc2C(F)(F)F)CCN3)cc1)N1CCCCC1 |
| < 50% | < 50% | – | – | < 50% | – | – | < 50% | < 50% | COC1CCN(C(=O)c2ccc(-c3cnc4c(c3)N(Cc3cc(Cl)ccc3C(F)(F)F)CCN4)cc2)CC1 |
| < 50% | < 50% | – | – | < 50% | – | – | < 50% | < 50% | O=C(c1ccc(-c2cnc3c(c2)N(Cc2cc(Cl)ccc2C(F)(F)F)CCN3)cc1)N1CCC(N2CCCC2)CC1 |
